# Test results reported in ChEMBL document CHEMBL1142991, “Structure-activity relationship study to understand the estrogen receptor-dependent gene activation of aryl- and alkyl-substituted 1H-imidazoles” (J Med Chem, 2007).
# Activity calls are given as the source filed them. The calls are words filed in the database; no cut-off is given here.
# Legend:
# [1] = species on record: Homo sapiens; test: Decrease in COX activity
# [2] = molecular target: T1, Estrogen receptor (Bos taurus) (UniProt P49884); test: Displacement of [3H]estradiol from calf ER alpha after 16 hrs relative to estradiol
# T1 sequence (whole entry): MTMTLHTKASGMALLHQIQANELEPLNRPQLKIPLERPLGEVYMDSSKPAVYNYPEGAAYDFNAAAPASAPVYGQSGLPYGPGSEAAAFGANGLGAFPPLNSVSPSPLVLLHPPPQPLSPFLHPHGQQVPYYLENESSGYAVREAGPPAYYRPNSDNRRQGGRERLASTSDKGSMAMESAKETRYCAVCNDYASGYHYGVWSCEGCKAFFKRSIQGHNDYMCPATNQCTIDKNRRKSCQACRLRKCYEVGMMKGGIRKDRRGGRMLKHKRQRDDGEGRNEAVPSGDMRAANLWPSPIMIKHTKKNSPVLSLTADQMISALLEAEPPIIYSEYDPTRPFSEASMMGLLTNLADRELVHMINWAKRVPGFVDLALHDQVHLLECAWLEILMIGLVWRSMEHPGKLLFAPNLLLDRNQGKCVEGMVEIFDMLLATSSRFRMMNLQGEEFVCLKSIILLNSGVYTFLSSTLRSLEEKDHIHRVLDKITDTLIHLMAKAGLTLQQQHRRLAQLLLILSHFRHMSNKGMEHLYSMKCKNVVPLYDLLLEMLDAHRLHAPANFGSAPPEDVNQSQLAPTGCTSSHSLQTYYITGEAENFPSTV
# Outline: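 Calf uterine cytosol as receptor source, shaken with 17β-[³H]estradiol and competitor at 4 °C for 16 h; dextran-coated charcoal stop, centrifugation, supernatant radioactivity counted. Six competitor concentrations; % bound label plotted against log concentration, and the concentration giving 50% displacement taken for competitor and for unlabeled estradiol to give relative binding affinity.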
# [3] = system: MCF7-2A; test: Activation of transcriptional activity at ERalpha expressed in MCF7-2a cells assessed as luciferase expression at 10 uM relative to estradiol; assay type: functional, cell-based, Homo sapiens; details: for EC50: Homo sapiens, MCF7-2A, in the assay text read “relative to estradiol” for “at 10 uM relative to estradiol”
# Outline: (§1)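 Reporter cells: MCF-7-2a (stable ERE_wtcluc) kept one week in DMEM with L-glutamine, antibiotics, dextran/charcoal-treated BCS (50 mL/L); seeded ~2.2 × 10⁵ cells/mL in six-well plates, compound added after 24 h at 10^-5 to 10^-10 M, 50 h incubation; lysed, luciferase luminescence read 10 s, normalized to Bradford protein; expressed as % of 10^-8 M estradiol; triplicate, single experiment.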
# [4] = system: MCF7-2A; test: Activation of transcriptional activity at ERalpha expressed in MCF7-2a cells assessed as luciferase expression relative to estradiol; assay type: functional, cell-based; details: Homo sapiens; outline: as §1
Compound,RBA [2] [%],Activity [3] [%],other results
Oc1ccc(-c2nc(-c3ccc(O)cc3Cl)cn2-c2ccc(O)cc2)cc1,,,Activity [1]: Active
CCc1c(-c2ccc(O)cc2)nc(-c2ccc(O)cc2)n1-c1ccc(O)cc1,0.11,140,EC50 [3]: 77 nM
Oc1ccc(-c2nc(-c3ccc(O)cc3Cl)c(-c3ccccc3)n2-c2ccc(O)cc2)cc1,,40,
Oc1ccc(-c2cn(-c3ccc(O)cc3)c(-c3ccc(O)cc3Cl)n2)cc1,,,Activity [1]: inactive
CCc1c(-c2ccc(O)cc2)nc(-c2ccccc2)n1-c1ccc(O)cc1,,90,EC50 [4]: 61 nM
Cc1c(-c2ccc(O)cc2)nc(-c2ccc(O)cc2)n1-c1ccc(O)cc1,,100,EC50 [3]: 140 nM
CCc1c(-c2ccc(O)cc2)nc(-c2ccc(O)cc2)n1-c1ccccc1,,60,
Oc1ccc(-c2nc(-c3ccc(O)cc3)n(-c3ccc(O)cc3)c2-c2ccccc2)cc1,,100,EC50 [3]: 350 nM
Oc1ccc(-c2nc(-c3ccc(O)cc3Cl)n(-c3ccc(O)cc3)c2-c2ccccc2)cc1,,50,

# The next lines start with results.
RBA [2] [%],Compound,Activity [3] [%],other results
0.11,Cc1c(-c2ccc(O)cc2Cl)nc(-c2ccc(O)cc2Cl)n1-c1ccc(O)cc1,,
0.09,Oc1ccc(-n2cc(-c3ccc(O)cc3Cl)nc2-c2ccc(O)cc2Cl)cc1,,Activity [1]: Active
0.19,CCc1c(-c2ccc(O)cc2)nc(-c2ccc(O)cc2Cl)n1-c1ccc(O)cc1,,EC50 [4]: 480 nM
